Results reported in publication PMC10786778 (Diabetes Therapy, 2023).
“Also recorded” adds a separate entry of the source. Where two headings read alike, the source gives them in different places. Blank lines part the entries; values can stand above or below the compound they belong to.

What was measured:
QT interval [1] = conditions: cited from earlier work
C-peptide = experiment: Serum C-peptide level; format: in vivo, human
How it was run: (§1)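 48 Chinese adults with T2DM, untreated with hypoglycemic agents for 3 months, randomized double-blind to placebo or 10, 25 or 50 mg oral tablets. Dosing was once every 2 weeks for 12 weeks (six doses), with 240.0 mL water, fasted on days 1 and 29. Values were measured by each site's standard procedure, compared with baseline or placebo, and summarized descriptively (mean, SD, median, range).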

[2] = Plasma pharmacokinetics of HSK7653 after first and last oral dose; format: in vivo, human
HbA1c = HbA1c change in T2DM patients; format: in vivo, human
How it was run: as §1

fasting plasma glucose = experiment: Fasting plasma glucose in T2DM patients; format: in vivo, human
How it was run: as §1

Safety and tolerability = format: in vivo, human
How it was run: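 Safety in 48 T2DM patients given placebo or 10/25/50 mg tablets orally every 2 weeks for 12 weeks, then 2 weeks of safety follow-up. Monitoring covered adverse events, physical examination, blood and urine routine, biochemistry, amylase and lipase, vital signs, 12-lead ECG and hypoglycemic events. ADR incidence was tabulated per dose group and graded by severity.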

glucagon = experiment: Plasma glucagon level; format: in vivo, human
QT interval [3] = experiment: Plasma concentration QT analysis of single dose in healthy subjects; format: in vivo, human; conditions: dose of 25 mg or less every two weeks
[4] = mass balance study; ref CTR20201559; cited from earlier work
[5] = system: glycosylated albumin (GA); experiment: Glycated albumin; format: in vivo, human
How it was run: as §1

[6] = day 85, 50 mg, among 11 subjects

SMILES: CC#CCn1c(N2CCC[C@@H](N)C2)nc2c1c(=O)n(Cc1nc(C)c3ccccc3n1)c(=O)n2C [linagliptin]
- effect on QTc interval (QT interval [1]; doses of 5 and 100 mg, compared with placebo): did not increase the QTc interval

SMILES: N[C@@H](CC(=O)N1CCn2c(nnc2C(F)(F)F)C1)Cc1cc(F)c(F)cc1F [sitagliptin]
- effect on QTc interval (QT interval [1]; clinical dose 100 mg): does not correlate with an increase in QTc interval
- effect on QT interval (QT interval [1]; super-therapeutic dose of 800 mg, clinical significance not significant): the QT interval is prolonged

- mean Rac_AUC ([2]; 10–50 mg every two weeks): 1.0–1.1
- mean Rac_Cmax ([2]; 10–50 mg every two weeks): 0.9–1.0
- Tmax ([2]; human, plasma, oral, 10 mg, Tmax, median (min, max), multiple (last dose)): 1 h
- Cmax ([2]; human, plasma, oral, 25 mg, Cmax, mean ± SD (CV%), multiple (last dose)): 411 ng/mL
- Tmax ([2]; human, plasma, oral, 25 mg, Tmax, median (min, max), single (first dose)): 2 h
- Vd/F ([2]; human, plasma, po): 61.1 to 81.9 L
- half-life ([2]; human, plasma, po): 64 to 87 h
- Tmax ([2]; human, plasma, po, median Tmax, dose range 10–50 mg): 1 to 3 h
SMILES: CS(=O)(=O)n1cc2c(n1)CN([C@@H]1C[C@H](N)[C@@H](c3cc(F)ccc3F)O[C@@H]1C(F)(F)F)C2 [HSK7653, (2R,3S,5R,6S)-2-(2,5-difluorophenyl)-5-[2-(methylsulfonyl)-2,6-dihydropyrrolo[3,4-c]pyrazol-5(4H)-yl]-6-(trifluoromethyl)-tetrahydro-2H-pyran-3-amine]
- level of C-peptide with increasing treatment time (C-peptide; 10 mg dose group): gradually increased to a similar level as the placebo group
- level of C-peptide compared with the placebo group (C-peptide; 25 and 50 mg dose groups): no significant change
- accumulation in vivo ([2]; 10–50 mg every two weeks): not accumulated in vivo; also recorded: did not accumulated in body
- HbA1c, Mean ± SD (HbA1c; Day 43, 10 mg): 7.7 ± 0.4
- HbA1c, Mean ± SD (HbA1c; Day 43, 25 mg): 7.5 ± 0.6
- HbA1c, Mean ± SD (HbA1c; Day 43, 50 mg): 8.3 ± 1.0
- HbA1c, Mean ± SD (HbA1c; Day 85, 10 mg): 7.3 ± 0.3
- HbA1c, Mean ± SD (HbA1c; Day 85, 25 mg): 7.4 ± 0.7
- HbA1c, Mean ± SD (HbA1c; Day 85, 50 mg): 8.4 ± 1.1
- subjects with HbA1c decreased significantly (HbA1c; [6]): 5 subjects
- subjects with HbA1c increased compared with baseline (HbA1c; [6]): 6 subjects
- fasting blood glucose lower than baseline by (fasting plasma glucose; day 43, 10 mg): 0.7 mmol/L
- mean fasting blood glucose (fasting plasma glucose; day 43, 10 mg): 9.2 mmol/L
- fasting blood glucose lower than baseline by (fasting plasma glucose; day 43, 25 mg): 0.5 mmol/L
- mean fasting blood glucose (fasting plasma glucose; day 43, 25 mg): 8.1 mmol/L
- fasting blood glucose increased from baseline by (fasting plasma glucose; day 43, 50 mg): 0.8 mmol/L
- fasting blood glucose decreased compared with the baseline by (fasting plasma glucose; day 85, 10 mg): 0.7 mmol/L
- mean fasting blood glucose (fasting plasma glucose; day 85, 10 mg): 9.2 mmol/L
- fasting blood glucose decreased compared with the baseline by (fasting plasma glucose; day 85, 25 mg): 0.2 mmol/L
- mean fasting blood glucose (fasting plasma glucose; day 85, 25 mg): 8.5 mmol/L
- incidence of ADR (Safety and tolerability; 10 mg dose group): 33.3%
- incidence of TEAEs (Safety and tolerability; 10 mg dose group): 58.3%
- incidence of ADR (Safety and tolerability; 25 mg dose group): 58.3%
- incidence of TEAEs (Safety and tolerability; 25 mg dose group): 91.7%
- incidence of ADR (Safety and tolerability; 50 mg dose group): 75.0%
- incidence of TEAEs (Safety and tolerability; 50 mg dose group): 83.3%
- serious adverse events (Safety and tolerability; 10–50 mg once every two weeks): no serious adverse events
- ADR incidence: anemia (Safety and tolerability; HSK7653 dose group total): 5.6%
- ADR incidence: decreased T wave amplitude of ECG (Safety and tolerability; HSK7653 dose group total): 5.6%
- ADR incidence: dizziness (Safety and tolerability; HSK7653 dose group total): 2.8%
- ADR incidence: dyspepsia (Safety and tolerability; HSK7653 dose group total): 11.1%
- ADR incidence: electrocardiogram T wave abnormal (Safety and tolerability; HSK7653 dose group total): 8.3%
- ADR incidence: hyperbilirubinemia (Safety and tolerability; HSK7653 dose group total): 5.6%
- ADR incidence: hyperlipidemia (Safety and tolerability; HSK7653 dose group total): 8.3%
- ADR incidence: hypertriglyceridemia (Safety and tolerability; HSK7653 dose group total): 11.1%
- ADR incidence: increased blood bilirubin (Safety and tolerability; HSK7653 dose group total): 5.6%
- ADR incidence: positive urine red blood cells (Safety and tolerability; HSK7653 dose group total): 5.6%
- ADR incidence: upper respiratory tract infection (Safety and tolerability; HSK7653 dose group total): 5.6%
- ADR incidence: urinary tract infection (Safety and tolerability; HSK7653 dose group total): 8.3%
- ADR incidence: white blood cells urine positive (Safety and tolerability; HSK7653 dose group total): 8.3%
- ADR incidence: prolonged QT interval of ECG (Safety and tolerability; HSK7653 dose group total (4/36)): 11.1%
- tolerability (Safety and tolerability; doses of 10–50 mg, Chinese T2DM subjects): well tolerated and safe
- glucagon level with increasing treatment time (glucagon; 10 mg dose group, 90–180 min after meal): gradually decreased to below the level of the placebo group
- glucagon level compared with the placebo group (glucagon; 25 and 50 mg dose groups, during treatment): lower than the placebo group during treatment
- risk of prolongation of QT interval (QT interval [3]): no significant risk of prolongation of QT interval
- fecal excretion [4]: 7.4%
- hepatic metabolism, metabolites in feces [4]: 5.7%
- hepatic metabolism, metabolites in urine [4]: 9.7%
- renal excretion [4]: 68.1%
- GA level lower than the baseline by ([5]; day 43, 10 mg): 2.3%
- mean GA value ([5]; day 43, 10 mg): 21.2%
- GA level lower than the baseline by ([5]; day 43, 25 mg): 0.8%
- mean GA value ([5]; day 43, 25 mg): 21.0%
- GA level higher than the baseline by ([5]; day 43, 50 mg): 0.4%
- mean GA value ([5]; day 43, 50 mg): 23.6%
- mean GA value ([5]; day 85, 10 mg): 20.0%
- mean GA value ([5]; day 85, 25 mg): 20.5%
- mean GA value ([5]; day 85, 50 mg): 24.2%

SMILES: Cc1cc(N2CCN([C@@H]3CN[C@H](C(=O)N4CCSC4)C3)CC2)n(-c2ccccc2)n1 [Teneligliptin]
- effect on QT interval (QT interval [1]; only at 4 times the normal dose (160.0 mg/day)): significantly prolonged the QT interval
